# Data: ChEMBL document CHEMBL4007441, “Novel Design of Heptad Amphiphiles To Enhance Cell Selectivity, Salt Resistance, Antibiofilm Properties and Their Membrane-Disruptive Mechanism” (J Med Chem, 2017)
# Tests used:
# Pseudomonas aeruginosa [1] = experiment: Antibacterial activity against Pseudomonas aeruginosa 26305 clinical isolate after 18 hrs by broth microdilution method; assay type: functional
# Pseudomonas aeruginosa [2] = experiment: Antibacterial activity against Pseudomonas aeruginosa ATCC 27853 after 18 hrs by broth microdilution method; assay type: functional
# Outline: (§1)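 Broth microdilution in Mueller-Hinton broth. Exponential-phase bacteria (37 °C, 220 rpm shaking) were diluted to about 1 × 10^6 CFU/mL and mixed 1:1 with two-fold serial peptide dilutions. MIC is the lowest concentration with no visible turbidity after 18 h at 37 °C. Controls were uninoculated MHB and untreated culture. Run at least three times, two replicates each.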
# Pseudomonas aeruginosa [3] = experiment: Antibacterial activity against ceftazidime-resistant Pseudomonas aeruginosa 11431 after 18 hrs by broth microdilution method; assay type: functional; outline: as §1
# Pseudomonas aeruginosa [4] = experiment: Antibacterial activity against gentamicin-resistant Pseudomonas aeruginosa 11421 after 18 hrs by broth microdilution method; assay type: functional; details: Pseudomonas aeruginosa, 11421, 18 h
# Outline: (§2)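 Broth microdilution in Mueller-Hinton broth. Exponential-phase bacteria (37 °C, 220 rpm shaking) were diluted to about 1 × 10^6 CFU/mL and mixed 1:1 with two-fold serial peptide dilutions. Controls were uninoculated MHB and untreated culture. Run at least three times, two replicates each.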
# Pseudomonas aeruginosa [5] = experiment: Antibacterial activity against Pseudomonas aeruginosa CICC 21625 after 18 hrs by broth microdilution method; assay type: functional; outline: as §1
# Pseudomonas aeruginosa [6] = experiment: Antibacterial activity against Pseudomonas aeruginosa CICC 21630 after 18 hrs by broth microdilution method; assay type: functional; outline: as §1
# Staphylococcus aureus = experiment: Antibacterial activity against Staphylococcus aureus ATCC 29213 after 18 hrs by broth microdilution method; assay type: functional
# Outline: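 Broth microdilution. Exponential-phase bacteria grown in MHB at 37 °C, diluted to about 1 × 10^6 CFU/mL in MHB and mixed 1:1 with two-fold dilutions of peptide. MIC is the lowest concentration with no visible turbidity after 18 h at 37 °C. Controls were uninoculated broth and peptide-free culture. At least three repeats, duplicates each.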
# Pseudomonas aeruginosa [7] = experiment: Antibacterial activity against Pseudomonas aeruginosa 25349 clinical isolate after 18 hrs by broth microdilution method; assay type: functional
# Pseudomonas aeruginosa [8] = experiment: Antibacterial activity against Pseudomonas aeruginosa 21328 clinical isolate after 18 hrs by broth microdilution method; assay type: functional; details: Pseudomonas aeruginosa, 21328, 18 h
# Pseudomonas aeruginosa [9] = experiment: Antibacterial activity against Pseudomonas aeruginosa CICC 10419 after 18 hrs by broth microdilution method; assay type: functional; outline: as §1
# RAW264.7 = experiment: Cytotoxicity in mouse RAW264.7 cells after 24 hrs by MTT assay; assay type: cell-based; details: raw264.7, 24 h
# Pseudomonas aeruginosa [10] = experiment: Antibacterial activity against ciprofloxacin-resistant Pseudomonas aeruginosa 11411 after 18 hrs by broth microdilution method; assay type: functional; outline: as §2
# Escherichia coli = experiment: microbe, parasite or virus in culture; details: ATCC 25922, 18 h
# Pseudomonas aeruginosa [11] = experiment: Drug uptake in Pseudomonas aeruginosa ATCC 27853 treated with FITC-labeled compound at MIC after 30 mins by confocal fluorescence microscopy; assay type: ADME; details: 0.5 h
# Outline: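 Cells were pelleted at 5,000 g for 5 min, washed three times in PBS, smeared and imaged by confocal microscopy with 488 nm excitation.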
# Lipopolysaccharide (LPS) = experiment: Binding affinity to Pseudomonas aeruginosa ATCC 27853 LPS by SPR spectroscopic analysis
# Outline: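 Biacore SPR. Peptides were amine-coupled to CM5 chips at 20 µg/mL in 10 mM acetate pH 6.0, giving about 1300 RU. LPS at 3.125–12.5 µg/mL in 20 mM Tris/100 mM NaCl pH 7.4 was flowed at 10 µL/min. Surfaces were regenerated with 50 mM NaOH plus 0.05% SDS. Three independent runs.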
# Pseudomonas aeruginosa [12] = experiment: Antibacterial activity against Pseudomonas aeruginosa ATCC 27853 assessed as induction of outer membrane permeabilization by measuring NPN uptake by spectrofluorophotometric analysis; assay type: functional
# Outline: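 Exponential-phase cells were washed in HEPES pH 7.4 with 5 mM glucose and diluted to about 10^5 CFU/mL. NPN was added at 10 µM final, then peptide at varying concentrations. Fluorescence (ex 350/em 420 nm) was followed to plateau. Values are % NPN uptake relative to polymyxin B at 10 mg/L (100%). Three experiments, duplicates.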
# Pseudomonas aeruginosa [13] = experiment: Antibacterial activity against Pseudomonas aeruginosa ATCC 27853 assessed as induction of membrane integrity disruption at MIC after 15 mins by PI-staining based flow cytometry (reference value: 4.7%)
# Pseudomonas aeruginosa [14] = experiment: Antibacterial activity against Pseudomonas aeruginosa ATCC 27853 assessed as induction of cytoplasmic membrane depolarization after 90 min incubation under dark condition by diSC3-5 dye-based fluorescence analysis; assay type: functional
# Outline: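 Exponential-phase cells were washed three times in 5 mM HEPES (pH 7.4). diSC3-5 (0.4 µM final) and KCl (0.1 M final) were added, then the cells were incubated 90 min at 37 °C in the dark. Peptide at a range of concentrations was added and fluorescence followed at ex 622/em 670 nm. Three independent experiments, duplicates each.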
# [15] = Pseudomonas aeruginosa, 26305, 18 h
# [16] = Pseudomonas aeruginosa, 11431, 18 h
# [17] = Pseudomonas aeruginosa, 25349, 18 h
# [18] = Pseudomonas aeruginosa, 11411, 18 h
Molecule,MIC (Pseudomonas aeruginosa [1]; [15]),"MIC (Pseudomonas aeruginosa [2]; ATCC 27853, 18 h)",MIC (Pseudomonas aeruginosa [3]; [16]),MIC (Pseudomonas aeruginosa [4]),"MIC (Pseudomonas aeruginosa [5]; CICC 21625, 18 h)","MIC (Pseudomonas aeruginosa [6]; CICC 21630, 18 h)","MIC (Staphylococcus aureus; ATCC 29213, 18 h)",MIC (Pseudomonas aeruginosa [7]; [17]),MIC (Pseudomonas aeruginosa [8]),"MIC (Pseudomonas aeruginosa [9]; CICC 10419, 18 h)",CC10 (RAW264.7),MIC (Pseudomonas aeruginosa [10]; [18]),MIC (Escherichia coli),Activity (Pseudomonas aeruginosa [12]),also measured
CC(C)(O/N=C(\C(=O)N[C@@H]1C(=O)N2C(C(=O)[O-])=C(C[n+]3ccccc3)CS[C@H]12)c1csc(N)n1)C(=O)O [CEFTAZIDIME],128 µg/mL,2 µg/mL,256 µg/mL,32 µg/mL,32 µg/mL,8 µg/mL,16 µg/mL,64 µg/mL,256 µg/mL,32 µg/mL,> 256 µg/mL,32 µg/mL,2 µg/mL,,
O=C(O)c1cn(C2CC2)c2cc(N3CCNCC3)c(F)cc2c1=O [CIPROFLOXACIN],,4 µg/mL,,16 µg/mL,,16 µg/mL,4 µg/mL,,,,,,,,
CC[C@H](C)[C@H](NC(=O)CN)C(=O)NCC(=O)N[C@@H](C)C(=O)N[C@H](C(=O)N[C@@H](CC(C)C)C(=O)N[C@@H](CCCCN)C(=O)N[C@H](C(=O)N[C@@H](CC(C)C)C(=O)N[C@H](C(=O)N[C@H](C(=O)NCC(=O)N[C@@H](CC(C)C)C(=O)N1CCC[C@H]1C(=O)N[C@@H](C)C(=O)N[C@@H](CC(C)C)C(=O)N[C@H](C(=O)N[C@@H](CO)C(=O)N[C@@H](Cc1c[nH]c2ccccc12)C(=O)N[C@H](C(=O)N[C@@H](CCCCN)C(=O)N[C@@H](CCCNC(=N)N)C(=O)N[C@@H](CCCCN)C(=O)N[C@@H](CCCNC(=N)N)C(=O)N[C@@H](CCC(N)=O)C(=O)N[C@@H](CCC(N)=O)C(N)=O)[C@@H](C)CC)[C@@H](C)CC)[C@@H](C)O)[C@@H](C)O)C(C)C)C(C)C [MELITTIN],,,,,,,,,,,0.5 µg/mL,,,,Drug uptake (Pseudomonas aeruginosa [11]): Active; Activity (Lipopolysaccharide (LPS)): Dose-dependent effect
GENTAMICIN [listing 1 of 2 here],,,,,,,,,,,> 256 µg/mL,,,,
GENTAMICIN [listing 2 of 2 here],,,,,,,,,,,,,,,MIC (Pseudomonas aeruginosa [1]): 2 µg/mL; MIC (Pseudomonas aeruginosa [2]): 2 µg/mL; MIC (Pseudomonas aeruginosa [3]): 8 µg/mL; MIC (Pseudomonas aeruginosa [5]): 32 µg/mL; MIC (Pseudomonas aeruginosa [6]): 8 µg/mL; MIC (Staphylococcus aureus): 1 µg/mL; MIC (Pseudomonas aeruginosa [7]): 4 µg/mL; MIC (Pseudomonas aeruginosa [9]): 16 µg/mL; MIC (Pseudomonas aeruginosa [10]): 32 µg/mL
H-ARRARRRWRRRARRA-NH2,256 µg/mL,128 µg/mL,256 µg/mL,256 µg/mL,256 µg/mL,256 µg/mL,64 µg/mL,32 µg/mL,256 µg/mL,256 µg/mL,> 256 µg/mL,256 µg/mL,64 µg/mL,Dose-dependent effect,
H-FRRFRRRWRRRFRRF-NH2,64 µg/mL,8 µg/mL,16 µg/mL,256 µg/mL,256 µg/mL,32 µg/mL,16 µg/mL,8 µg/mL,256 µg/mL,256 µg/mL,256 µg/mL,256 µg/mL,8 µg/mL,Dose-dependent effect,
H-LRRLRRRLRRLRRRWRRRLRRLRRRLRRL-OH,16 µg/mL,8 µg/mL,8 µg/mL,16 µg/mL,8 µg/mL,4 µg/mL,16 µg/mL,8 µg/mL,8 µg/mL,4 µg/mL,128 µg/mL,8 µg/mL,8 µg/mL,Dose-dependent effect,
H-LRRLRRRWLRRLRRR-NH2,64 µg/mL,32 µg/mL,64 µg/mL,256 µg/mL,64 µg/mL,32 µg/mL,64 µg/mL,32 µg/mL,128 µg/mL,256 µg/mL,> 256 µg/mL,128 µg/mL,> 128 µg/mL,Dose-dependent effect,Activity (Pseudomonas aeruginosa [13]): 57%; Activity (Pseudomonas aeruginosa [14]): Dose-dependent effect
H-LRRLRRRWRRRLRRL-NH2,32 µg/mL,16 µg/mL,16 µg/mL,32 µg/mL,16 µg/mL,16 µg/mL,16 µg/mL,8 µg/mL,32 µg/mL,32 µg/mL,256 µg/mL,32 µg/mL,16 µg/mL,Dose-dependent effect,Activity (Pseudomonas aeruginosa [13]): 93%; Activity (Pseudomonas aeruginosa [14]): Dose-dependent effect
H-WRRWRRRWRRRWRRW-NH2,32 µg/mL,4 µg/mL,8 µg/mL,256 µg/mL,256 µg/mL,16 µg/mL,16 µg/mL,32 µg/mL,256 µg/mL,256 µg/mL,128 µg/mL,256 µg/mL,32 µg/mL,Dose-dependent effect,
